Tested on: HEK-293T
Assay: Multiplex assay against HEK293T
Assay type: toxicity, cell-based
Details: human
In short: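 Live cells were stained at seeding with Hoechst33342, BioTracker Green Microtubule Cytoskeleton Dye, MitoTracker Red and Annexin V Alexa Fluor 680. Following compound addition, they were imaged on a CQ1 microscope at 37°C and 5% CO2 and gated by CellPathfinder machine learning into Hoechst high-intensity objects or normal cells, with normal cells split into healthy, pyknosed or fragmented nuclei and pyknosed cells into mitotic or apoptotic. Tubulin, mitochondrial-mass and membrane-permeability phenotypes are per cents of healthy-nucleus cells.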

[1] = 12 h, 1 µM, compound concentration 1 uM, replicate 1
[2] = 12 h, 1 µM, compound concentration 1 uM, replicate 2
[3] = 12 h, 10 µM, compound concentration 10 uM, replicate 1
[4] = 12 h, 10 µM, compound concentration 10 uM, replicate 2
[5] = 24 h, 1 µM, compound concentration 1 uM, replicate 1
[6] = 24 h, 1 µM, compound concentration 1 uM, replicate 2
[7] = 24 h, 10 µM, compound concentration 10 uM, replicate 1
[8] = 24 h, 10 µM, compound concentration 10 uM, replicate 2
[9] = 48 h, 1 µM, compound concentration 1 uM, replicate 1
[10] = 48 h, 1 µM, compound concentration 1 uM, replicate 2
[11] = 48 h, 10 µM, compound concentration 10 uM, replicate 1
[12] = 48 h, 10 µM, compound concentration 10 uM, replicate 2

CCOc1c2c(c(OCC)c3ncccc13)CN(c1ccc(CS(=O)(=O)NC(=O)Cc3ccccc3OC)cc1C)C2=O
Population Apoptotic (%) [1]: 33%
Population Fragmented Nuclei (%) [1]: 3%
Population Healthy Nuclei (%) [1]: 81%
Population Hoechst High Intensity Objects (%) [1]: 6%
Population Membrane Permeable-Phenotype (%) [1]: 0%
Population Mitochondria Different-Phenotype (%) [1]: 43%
Population Mitotic Cells (%) [1]: 66%
Population Normal (%) [1]: 93%
Population Pyknosed Nuclei (%) [1]: 14%
Population Tubulin-Different-Phenotype (%) [1]: 31%
Total Cell Count [1]: 356
Population Apoptotic (%) [2]: 35%
Population Fragmented Nuclei (%) [2]: 5%
Population Healthy Nuclei (%) [2]: 82%
Population Hoechst High Intensity Objects (%) [2]: 5%
Population Mitochondria Different-Phenotype (%) [2]: 54%
Population Mitotic Cells (%) [2]: 64%
Population Normal (%) [2]: 94%
Population Pyknosed Nuclei (%) [2]: 12%
Population Tubulin-Different-Phenotype (%) [2]: 16%
Total Cell Count [2]: 355
Population Apoptotic (%) [3]: 45%
Population Fragmented Nuclei (%) [3]: 9%
Population Healthy Nuclei (%) [3]: 78%
Population Hoechst High Intensity Objects (%) [3]: 4%
Population Membrane Permeable-Phenotype (%) [3]: 0%
Population Mitochondria Different-Phenotype (%) [3]: 49%
Population Mitotic Cells (%) [3]: 54%
Population Normal (%) [3]: 95%
Population Pyknosed Nuclei (%) [3]: 12%
Population Tubulin-Different-Phenotype (%) [3]: 34%
Total Cell Count [3]: 367
Population Apoptotic (%) [4]: 53%
Population Fragmented Nuclei (%) [4]: 7%
Population Healthy Nuclei (%) [4]: 76%
Population Hoechst High Intensity Objects (%) [4]: 9%
Population Mitochondria Different-Phenotype (%) [4]: 72%
Population Mitotic Cells (%) [4]: 46%
Population Normal (%) [4]: 90%
Population Pyknosed Nuclei (%) [4]: 16%
Population Tubulin-Different-Phenotype (%) [4]: 29%
Total Cell Count [4]: 362
Population Apoptotic (%) [5]: 35%
Population Fragmented Nuclei (%) [5]: 11%
Population Healthy Nuclei (%) [5]: 73%
Population Hoechst High Intensity Objects (%) [5]: 5%
Population Membrane Permeable-Phenotype (%) [5]: 0%
Population Mitochondria Different-Phenotype (%) [5]: 28%
Population Mitotic Cells (%) [5]: 64%
Population Normal (%) [5]: 94%
Population Pyknosed Nuclei (%) [5]: 14%
Population Tubulin-Different-Phenotype (%) [5]: 20%
Total Cell Count [5]: 462
Population Apoptotic (%) [6]: 27%
Population Fragmented Nuclei (%) [6]: 5%
Population Healthy Nuclei (%) [6]: 85%
Population Hoechst High Intensity Objects (%) [6]: 3%
Population Mitochondria Different-Phenotype (%) [6]: 27%
Population Mitotic Cells (%) [6]: 72%
Population Normal (%) [6]: 96%
Population Pyknosed Nuclei (%) [6]: 8%
Population Tubulin-Different-Phenotype (%) [6]: 10%
Total Cell Count [6]: 473
Population Apoptotic (%) [7]: 18%
Population Fragmented Nuclei (%) [7]: 10%
Population Healthy Nuclei (%) [7]: 75%
Population Hoechst High Intensity Objects (%) [7]: 4%
Population Membrane Permeable-Phenotype (%) [7]: 0%
Population Mitochondria Different-Phenotype (%) [7]: 36%
Population Mitotic Cells (%) [7]: 81%
Population Normal (%) [7]: 95%
Population Pyknosed Nuclei (%) [7]: 14%
Population Tubulin-Different-Phenotype (%) [7]: 28%
Total Cell Count [7]: 446
Population Apoptotic (%) [8]: 32%
Population Fragmented Nuclei (%) [8]: 8%
Population Healthy Nuclei (%) [8]: 82%
Population Hoechst High Intensity Objects (%) [8]: 8%
Population Membrane Permeable-Phenotype (%) [8]: 1%
Population Mitochondria Different-Phenotype (%) [8]: 49%
Population Mitotic Cells (%) [8]: 67%
Population Normal (%) [8]: 91%
Population Pyknosed Nuclei (%) [8]: 9%
Population Tubulin-Different-Phenotype (%) [8]: 17%
Total Cell Count [8]: 481
Population Apoptotic (%) [9]: 29%
Population Fragmented Nuclei (%) [9]: 13%
Population Healthy Nuclei (%) [9]: 79%
Population Hoechst High Intensity Objects (%) [9]: 3%
Population Membrane Permeable-Phenotype (%) [9]: 0%
Population Mitochondria Different-Phenotype (%) [9]: 20%
Population Mitotic Cells (%) [9]: 70%
Population Normal (%) [9]: 96%
Population Pyknosed Nuclei (%) [9]: 6%
Population Tubulin-Different-Phenotype (%) [9]: 13%
Total Cell Count [9]: 822
Population Apoptotic (%) [10]: 33%
Population Fragmented Nuclei (%) [10]: 11%
Population Healthy Nuclei (%) [10]: 83%
Population Hoechst High Intensity Objects (%) [10]: 1%
Population Mitochondria Different-Phenotype (%) [10]: 14%
Population Mitotic Cells (%) [10]: 66%
Population Normal (%) [10]: 98%
Population Pyknosed Nuclei (%) [10]: 5%
Population Tubulin-Different-Phenotype (%) [10]: 7%
Total Cell Count [10]: 770
Population Apoptotic (%) [11]: 41%
Population Fragmented Nuclei (%) [11]: 13%
Population Healthy Nuclei (%) [11]: 78%
Population Hoechst High Intensity Objects (%) [11]: 4%
Population Membrane Permeable-Phenotype (%) [11]: 1%
Population Mitochondria Different-Phenotype (%) [11]: 32%
Population Mitotic Cells (%) [11]: 58%
Population Normal (%) [11]: 95%
Population Pyknosed Nuclei (%) [11]: 8%
Population Tubulin-Different-Phenotype (%) [11]: 16%
Total Cell Count [11]: 631
Population Apoptotic (%) [12]: 33%
Population Fragmented Nuclei (%) [12]: 12%
Population Healthy Nuclei (%) [12]: 81%
Population Hoechst High Intensity Objects (%) [12]: 3%
Population Membrane Permeable-Phenotype (%) [12]: 0%
Population Mitochondria Different-Phenotype (%) [12]: 22%
Population Mitotic Cells (%) [12]: 66%
Population Normal (%) [12]: 96%
Population Pyknosed Nuclei (%) [12]: 6%
Population Tubulin-Different-Phenotype (%) [12]: 11%
Total Cell Count [12]: 724

Source: ChEMBL document CHEMBL5058577, “EUbOPEN Chemogenomics Library 2 (Multiplex)” (2022)
